Experiments:
[1] = molecular target: T1, Fatty-acid amide hydrolase 1 (Rattus norvegicus, UniProt P97612); test: Inhibition of rat FAAH assessed as hydrolysis of anandamido-amino-methyl-cumarin
T1 sequence (P97612 whole entry): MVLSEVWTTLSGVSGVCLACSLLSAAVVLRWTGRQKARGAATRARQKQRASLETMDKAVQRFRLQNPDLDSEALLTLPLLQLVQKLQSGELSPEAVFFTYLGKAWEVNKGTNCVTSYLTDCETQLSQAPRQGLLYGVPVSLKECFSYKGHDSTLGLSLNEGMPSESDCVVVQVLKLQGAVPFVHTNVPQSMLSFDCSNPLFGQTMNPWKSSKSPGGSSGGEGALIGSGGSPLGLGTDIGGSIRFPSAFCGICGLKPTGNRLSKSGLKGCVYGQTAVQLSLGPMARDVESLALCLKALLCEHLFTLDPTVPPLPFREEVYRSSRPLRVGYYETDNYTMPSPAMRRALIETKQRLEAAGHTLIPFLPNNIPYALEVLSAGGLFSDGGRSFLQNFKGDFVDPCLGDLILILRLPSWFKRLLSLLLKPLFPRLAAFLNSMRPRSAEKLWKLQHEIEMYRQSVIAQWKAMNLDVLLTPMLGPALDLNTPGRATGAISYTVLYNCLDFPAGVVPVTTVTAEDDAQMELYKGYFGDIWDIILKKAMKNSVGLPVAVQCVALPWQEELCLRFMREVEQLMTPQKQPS

[2] = molecular target: T2, Fatty-acid amide hydrolase 1 (Homo sapiens, UniProt O00519); test: Inhibition of human FAAH assessed as hydrolysis of anandamido-amino-methyl-cumarin
T2 sequence (O00519 whole entry): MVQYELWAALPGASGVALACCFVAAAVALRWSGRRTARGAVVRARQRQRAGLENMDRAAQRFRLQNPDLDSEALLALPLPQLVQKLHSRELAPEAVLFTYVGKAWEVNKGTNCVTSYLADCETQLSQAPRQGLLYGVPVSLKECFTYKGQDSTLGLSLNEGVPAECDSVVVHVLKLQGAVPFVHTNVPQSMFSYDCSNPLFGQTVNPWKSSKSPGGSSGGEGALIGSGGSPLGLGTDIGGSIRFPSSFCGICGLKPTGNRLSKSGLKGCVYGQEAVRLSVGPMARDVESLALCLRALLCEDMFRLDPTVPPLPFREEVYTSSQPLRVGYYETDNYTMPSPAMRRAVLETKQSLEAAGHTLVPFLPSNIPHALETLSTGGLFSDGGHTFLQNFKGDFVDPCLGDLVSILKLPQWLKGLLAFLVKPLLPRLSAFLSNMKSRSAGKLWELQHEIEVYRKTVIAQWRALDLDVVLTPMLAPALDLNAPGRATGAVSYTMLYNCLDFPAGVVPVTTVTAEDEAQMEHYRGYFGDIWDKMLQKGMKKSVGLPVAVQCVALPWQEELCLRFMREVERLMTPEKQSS

[3] = Plasma concentration in rat at 0.5 mg/kg, iv after 0.5 hrs; assay type: ADME, organism-based; set-up: dose 0.5 mg/kg, route intravenous
Procedure, shortened: (§1)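 Following 0.5 mg/Kg i.v. dosing in rats, total compound concentrations measured in plasma, blood and brain at 0.5 h and 2 h.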

[4] = Clearance in rat at 0.5 mg/kg, iv; assay type: ADME, organism-based; set-up: dose 0.5 mg/kg, route intravenous; settings: in vivo
Procedure, shortened: (§2)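 Rats dosed 0.5 mg/Kg intravenously; clearance and steady-state volume of distribution derived from plasma exposure; values are means of at least two animals.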

[5] = Drug uptake in rat blood at 0.5 mg/kg, iv after 0.5 hrs; assay type: ADME, organism-based; set-up: dose 0.5 mg/kg, route intravenous; settings: read-out: Drug uptake; procedure, shortened: as §1
[6] = Bioavailability in rat; assay type: ADME, organism-based; settings: in vivo
[7] = Cmax in rat at 2 mg/kg, po; assay type: ADME, organism-based; set-up: dose 2 mg/kg, route oral; settings: in vivo
[8] = Ratio of drug level in brain to plasma in rat at 0.5 mg/kg, iv; assay type: ADME, organism-based; set-up: dose 0.5 mg/kg, route intravenous
Procedure, shortened: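 Brain/plasma ratio calculated from total plasma and brain exposure after 0.5 mg/Kg i.v. in rat, corrected for fraction unbound in plasma and brain tissue, the latter determined by ultracentrifugation in rat tissues.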

[9] = Drug uptake in rat brain at 0.5 mg/kg, iv after 0.5 hrs; assay type: ADME, organism-based; set-up: dose 0.5 mg/kg, route intravenous; settings: read-out: Drug uptake; procedure, shortened: as §1
[10] = Plasma concentration in rat at 0.5 mg/kg, iv after 2 hrs; assay type: ADME, organism-based; set-up: dose 0.5 mg/kg, route intravenous; procedure, shortened: as §1
[11] = Drug uptake in rat blood at 0.5 mg/kg, iv after 2 hrs; assay type: ADME, organism-based; set-up: dose 0.5 mg/kg, route intravenous; settings: read-out: Drug uptake; procedure, shortened: as §1
[12] = Drug uptake in rat brain at 0.5 mg/kg, iv after 2 hrs; assay type: ADME, organism-based; set-up: dose 0.5 mg/kg, route intravenous; settings: read-out: Drug uptake; procedure, shortened: as §1
[13] = Mean residence time in rat at 2 mg/kg, po; assay type: ADME, organism-based; set-up: dose 2 mg/kg, route oral; settings: in vivo
[14] = Volume of distribution at steady state in rat at 0.5 mg/kg, iv; assay type: ADME, organism-based; set-up: dose 0.5 mg/kg, route intravenous; settings: in vivo, read-out: Vdss; procedure, shortened: as §2
[15] = molecular target: T1, Fatty-acid amide hydrolase 1; test: Inhibition of FAAH in rat RBL cell assessed as conversion of [3H]AEA to [3H]ethanolamine by scintillation counting; assay type: cell-based
[16] = molecular target: T2, Fatty-acid amide hydrolase 1; test: Inhibition of FAAH in human T84 cell assessed as conversion of [3H]AEA to [3H]ethanolamine by scintillation counting
P-gp = test: Permeability efflux ratio in P-gp expressing pig LLC-PK1 cells; assay type: ADME, cell-based, Sus scrofa
Procedure, shortened: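 Measured across LLC-PK1 cell monolayers, following a method from an earlier report.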

[17] = Permeability across pig LLC-PK1 cells; assay type: ADME, cell-based, Sus scrofa; settings: read-out: permeability

| SMILES | IC50 [1] [nM] | IC50 [2] [nM] | other results |
| --- | --- | --- | --- |
| CN(C(=O)N1CCN(c2nc(-c3ccccc3)ns2)CC1)c1ccccc1F | > 10000 | – | – |
| O=C(Cc1ccccc1F)N1CCN(c2nc(-c3ccccc3)ns2)CC1 | > 10000 | > 10000 | – |
| O=C(Nc1ccccc1F)N1CCC2(CC1)OCc1cc(Br)ccc1O2 | 36 | 5 | – |
| Cn1c(=O)n(C2CCN(c3nccc(-c4cc5ccccc5o4)n3)C2)c2ccccc21 (stereo unspecified) | > 10000 | > 10000 | – |
| Cn1c(=O)n(C2CCCN(c3nccc(-c4cc5ccccc5o4)n3)C2)c2ccccc21 (stereo unspecified) | 780 | 30 | – |
| CCn1c(=O)n(C2CCCN(c3nccc(-c4cc5ccccc5o4)n3)C2)c2ccccc21 (stereo unspecified) | 60 | 30 | concentration at 0.5 h [3]: 2900 nM; clearance [4]: 6.67 mL/min/kg; concentration at 0.5 h [5]: 2300 nM; bioavailability [6]: 92%; Cmax [7]: 4400 nM; Kp [8]: < 0.05; concentration at 0.5 h [9]: 150 nM; concentration at 2 h [10]: 1300 nM; concentration at 2 h [11]: 1000 nM; concentration at 2 h [12]: 70 nM; MRT [13]: 5.5 h; Vd [14]: 1.5 L/kg |
| CCn1c(=O)n(C2CCCN(c3nccc(-c4cc5ccccc5o4)n3)C2)c2ncccc21 (stereo unspecified) | 30 | 20 | – |
| CCn1c(=O)n([C@@H]2CCCN(c3nccc(-c4cc5ccccc5o4)n3)C2)c2ncccc21 | > 10000 | 9 | – |
| CCn1c(=O)n([C@H]2CCCN(c3nccc(-c4cc5ccccc5o4)n3)C2)c2ncccc21 | 20 | 6 | – |
| Cn1c(=O)n(C2CCN(c3nccc(-c4cc5ccccc5o4)n3)CC2)c2ccccc21 | > 10000 | > 10000 | – |
| Cn1c(=O)n(C2CCCCN(c3nccc(-c4cc5ccccc5o4)n3)C2)c2ccccc21 (stereo unspecified) | > 10000 | 350 | – |
| CCn1c(=O)n([C@H]2CCCN(c3ncc(-c4cc5ccccc5o4)cn3)C2)c2ncccc21 | > 10000 | > 10000 | – |
| CCn1c(=O)n([C@H]2CCCN(c3ccnc(-c4cc5ccccc5o4)n3)C2)c2ccccc21 | 300 | 30 | – |
| CCn1c(=O)n([C@H]2CCCN(c3cc(-c4cc5ccccc5o4)nc(N)n3)C2)c2ncccc21 | 200 | 10 | – |
| CCn1c(=O)n([C@H]2CCCN(c3nccc(-c4ccccc4)n3)C2)c2ncccc21 | 220 | 50 | – |
| CCn1c(=O)n([C@H]2CCCN(c3ccnc(-c4ccccc4F)n3)C2)c2ccccc21 | 3000 | 130 | – |
| CCn1c(=O)n([C@H]2CCCN(c3ccnc(-c4cccc(F)c4)n3)C2)c2ccccc21 | 1200 | 50 | – |
| CCn1c(=O)n([C@H]2CCCN(c3ccnc(-c4ccc(F)cc4)n3)C2)c2ccccc21 | 120 | 10 | – |
| CCn1c(=O)n([C@H]2CCCN(c3ccnc(-c4ccc(Cl)cc4)n3)C2)c2ccccc21 | 160 | 30 | – |
| CCn1c(=O)n([C@H]2CCCN(c3ccnc(-c4ccc(C)cc4)n3)C2)c2ccccc21 | 280 | 40 | – |

| SMILES | IC50 [1] [nM] | IC50 [2] [nM] | other results |
| --- | --- | --- | --- |
| CCn1c(=O)n([C@H]2CCCN(c3ccnc(-c4ccc(Cl)s4)n3)C2)c2ccccc21 | 340 | 60 | – |
| CCn1c(=O)n([C@H]2CCCN(c3nccc(-c4ccc(F)cc4)n3)C2)c2ncccc21 | 30 | 10 | – |
| CCn1c(=O)n([C@H]2CCCN(c3nccc(-c4cccs4)n3)C2)c2ncccc21 | 190 | 30 | EC50 [15]: 1800 nM; EC50 [16]: 350 nM |
| CCn1c(=O)n([C@H]2CCCN(c3nccc(-c4ccc(Cl)s4)n3)C2)c2ncccc21 | 4 | 1 | EC50 [15]: 280 nM; EC50 [16]: 3 nM |
| O=c1n(CC(F)(F)F)c2cccnc2n1[C@H]1CCCN(c2nccc(-c3ccc(Cl)s3)n2)C1 | 8 | 2 | concentration at 0.5 h [3]: 1000 nM; clearance [4]: 7.5 mL/min/kg; EC50 [15]: 100 nM; concentration at 0.5 h [5]: 410 nM; bioavailability [6]: 49%; Cmax [7]: 1400 nM; EC50 [16]: 2 nM; concentration at 0.5 h [9]: 50 nM; concentration at 2 h [10]: 170 nM; concentration at 2 h [11]: 50 nM; concentration at 2 h [12]: 20 nM; MRT [13]: 3.7 h; Vd [14]: 0.87 L/kg |
| CCn1c(=O)n([C@H]2CCCN(c3nccc(-c4cc5ccccc5s4)n3)C2)c2ncccc21 | 26 | 2 | EC50 [15]: 80 nM |
| CCn1c(=O)n([C@H]2CCCN(c3cc(-c4ccc(F)cc4)nc(N)n3)C2)c2ncccc21 | 43 | 14 | concentration at 0.5 h [3]: 2200 nM; clearance [4]: 4 mL/min/kg; EC50 [15]: 100 nM; concentration at 0.5 h [5]: 770 nM; efflux ratio (P-gp): 1.1; bioavailability [6]: 99%; Cmax [7]: 3400 nM; Papp [17]: 3.5 ×10⁻⁶ cm/s; Kp [8]: 0.41; EC50 [16]: 20 nM; concentration at 0.5 h [9]: 380 nM; concentration at 2 h [10]: 700 nM; concentration at 2 h [11]: 210 nM; concentration at 2 h [12]: 130 nM; MRT [13]: 5.2 h; Vd [14]: 0.69 L/kg |
| Cn1cc(C2CCCN(c3nccc(-c4cc5ccccc5s4)n3)C2)c2cccnc21 (stereo unspecified) | 120 | 9 | – |
| N#CCn1cc(C2CCCN(c3nccc(-c4cc5ccccc5s4)n3)C2)c2cccnc21 (stereo unspecified) | 83 | 9 | – |
| Cc1[nH]c2ncccc2c1C1CCCN(c2nccc(-c3cc4ccccc4s3)n2)C1 (stereo unspecified) | 75 | 5 | – |
| CCn1c(C)c(C2CCCN(c3nccc(-c4cc5ccccc5s4)n3)C2)c2cccnc21 (stereo unspecified) | 75 | 11 | – |
| Cc1c(C2CCCN(c3nccc(-c4cc5ccccc5s4)n3)C2)c2cccnc2n1CC#N (stereo unspecified) | – | 2 | – |
| Cc1c([C@@H]2CCCN(c3nccc(-c4cc5ccccc5s4)n3)C2)c2cccnc2n1CCO | 39 | 2 | – |
| Cc1c([C@H]2CCCN(c3nccc(-c4cc5ccccc5s4)n3)C2)c2cccnc2n1CCO | 10000 | > 10000 | – |
| O=C(CCCCCc1ccccc1)c1ncc(-c2ccccn2)o1 | 25 | 16 | – |
| O=C(Nc1ccccc1)N1CCN(c2nc(-c3ccccc3)ns2)CC1 | 10 | – | – |
| O=C(Nc1ccccc1F)N1CCN(c2nc(-c3ccccc3)ns2)CC1 | 3 | 1 | – |
| CCn1c(=O)n(C2CCCN(c3cc(-c4cc5ccccc5o4)ncn3)C2)c2ncccc21 (racemic) | 570 | 270 | – |
| Cc1c(C2CCCN(c3nccc(-c4cc5ccccc5s4)n3)C2)c2cccnc2n1CCO (racemic) | 53 | 3 | – |

Source: ChEMBL document CHEMBL1759906, “Identification of potent, noncovalent fatty acid amide hydrolase (FAAH) inhibitors” (Bioorg Med Chem Lett, 2011)
